In brackets after ≈: the same amount, converted by molar mass.
How the values were obtained:
Format in all cases: functional
[1] = test system: Escherichia coli; assay: Antibacterial activity against Escherichia coli ATCC 25922 after 24 hrs by broth microdilution method; conditions: ATCC 25922, 24 h
Outline: (§1)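 Broth microdilution in Mueller-Hinton broth, run to NCCLS (2001). Overnight cultures were set to 2×10^6 CFU/ml final per well. Compounds were dissolved in 1% DMSO and tested as two-fold serial dilutions. TTC (0.05% final) served as growth indicator. Growth was read by absorbance at 600 nm after 24 h at 37 °C. MIC was the lowest concentration with no visible growth. Triplicate, with two growth controls.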

[2] = test system: Staphylococcus epidermidis; assay: Antibacterial activity against Staphylococcus epidermidis ATCC 12228 after 24 hrs by broth microdilution method; conditions: ATCC 12228, 24 h; outline: as §1
[3] = test system: Micrococcus luteus; assay: Antibacterial activity against Micrococcus luteus ATCC 10240 at 20 ug/disk after 24 hrs by agar diffusion method; conditions: ATCC 10240, 24 h, read-out: IZ
Outline: (§2)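 Disc diffusion on 4-mm Mueller-Hinton agar, inoculated from 24 h MHB cultures (37 °C) diluted to 2×10^6 CFU/ml to give semiconfluent growth. 6-mm discs were impregnated with 1 mg/ml DMSO stock solutions. Plates were incubated 24 h at 37 °C and inhibition zone diameters measured in mm. DMSO solvent control; triplicate, averaged.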

[4] = test system: Candida albicans; assay: Antifungal activity against Candida albicans ATCC 10259 at 20 ug/disk after 72 hrs by agar diffusion method; conditions: ATCC 10259, 72 h, read-out: IZ
Outline: (§3)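 Candida albicans grown 24 h at 25 °C in Sabouraud dextrose broth and diluted to 1×10^8 CFU/ml. This inoculum was spread on 4-mm Sabouraud dextrose agar. 6-mm discs were impregnated with 1 mg/ml DMSO stock solutions and incubated 72 h at 26 °C. Inhibition zone diameters measured in mm; DMSO control; triplicate, averaged.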

[5] = test system: Pseudomonas aeruginosa; assay: Antibacterial activity against Pseudomonas aeruginosa ATCC 27853 after 24 hrs by broth microdilution method; conditions: ATCC 27853, 24 h; outline: as §1
[6] = test system: Bacillus subtilis; assay: Antibacterial activity against Bacillus subtilis ATCC 6633 after 24 hrs by broth microdilution method; conditions: ATCC 6633, 24 h; outline: as §1
[7] = test system: Enterococcus faecalis; assay: Antibacterial activity against Enterococcus faecalis ATCC 29212 at 20 ug/disk after 24 hrs by agar diffusion method; conditions: ATCC 29212, 24 h, read-out: IZ; outline: as §2
[8] = test system: Candida albicans; assay: Antifungal activity against Candida albicans ATCC 24433 at 20 ug/disk after 72 hrs by agar diffusion method; conditions: ATCC 24433, 72 h, read-out: IZ; outline: as §3
[9] = test system: Bacillus subtilis; assay: Antibacterial activity against Bacillus subtilis ATCC 6633 at 20 ug/disk after 24 hrs by agar diffusion method; conditions: ATCC 6633, 24 h, read-out: IZ; outline: as §2
[10] = test system: Escherichia coli; assay: Antibacterial activity against Escherichia coli ATCC 25922 at 20 ug/disk after 24 hrs by agar diffusion method; conditions: ATCC 25922, 24 h, read-out: IZ; outline: as §2
[11] = test system: Pseudomonas aeruginosa; assay: Antibacterial activity against Pseudomonas aeruginosa ATCC 27853 at 20 ug/disk after 24 hrs by agar diffusion method; conditions: ATCC 27853, 24 h, read-out: IZ; outline: as §2
[12] = test system: Staphylococcus aureus; assay: Antibacterial activity against Staphylococcus aureus ATCC 25923 at 20 ug/disk after 24 hrs by agar diffusion method; conditions: ATCC 25923, 24 h, read-out: IZ; outline: as §2
[13] = test system: Micrococcus luteus; assay: Antibacterial activity against Micrococcus luteus ATCC 10240 after 24 hrs by broth microdilution method; conditions: ATCC 10240, 24 h; outline: as §1
[14] = test system: Staphylococcus epidermidis; assay: Antibacterial activity against Staphylococcus epidermidis ATCC 12228 at 20 ug/disk after 24 hrs by agar diffusion method; conditions: ATCC 12228, 24 h, read-out: IZ; outline: as §2
[15] = test system: Candida albicans; assay: Antifungal activity against Candida albicans ATCC 24433 after 48 hrs by broth microdilution method
Outline: (§4)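 Broth microdilution (NCCLS) in Sabouraud dextrose broth, 2×10^5 CFU/ml per well. Compounds in 1% DMSO were two-fold serially diluted over 62.5–1000, with 0.05% final triphenyltetrazolium chloride as growth indicator. Plates were incubated 48 h at 26 °C and growth read by absorbance at 600 nm. MIC is the lowest concentration without visible growth. Triplicate, with two growth controls.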

[16] = test system: Klebsiella pneumoniae; assay: Antibacterial activity against Klebsiella pneumoniae NCIMB 9111 at 20 ug/disk after 24 hrs by agar diffusion method; conditions: NCIMB 9111, 24 h, read-out: IZ; outline: as §2
[17] = test system: Candida albicans; assay: Antifungal activity against Candida albicans ATCC 10259 after 48 hrs by broth microdilution method; outline: as §4
[18] = test system: Klebsiella pneumoniae; assay: Antibacterial activity against Klebsiella pneumoniae NCIMB 9111 after 24 hrs by broth microdilution method; conditions: NCIMB 9111, 24 h; outline: as §1
[19] = test system: Enterococcus faecalis; assay: Antibacterial activity against Enterococcus faecalis ATCC 29212 after 24 hrs by broth microdilution method; conditions: ATCC 29212, 24 h; outline: as §1
[20] = test system: Staphylococcus aureus; assay: Antibacterial activity against Staphylococcus aureus ATCC 25923 after 24 hrs by broth microdilution method; conditions: ATCC 25923, 24 h; outline: as §1
[21] = test system: Staphylococcus epidermidis; assay: Antibacterial activity against Staphylococcus epidermidis ATCC 12228 at 10 ug/disk after 24 hrs by agar diffusion method; conditions: ATCC 12228, 24 h, read-out: IZ
Outline: (§5)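 Reference antibiotic discs (ampicillin or amikacin) placed on 4-mm Mueller-Hinton agar inoculated to semiconfluent growth from 2×10^6 CFU/ml suspensions. Incubation 24 h at 37 °C, then inhibition zone diameter read in mm. Triplicate, averaged; done per NCCLS 1993 disc standard.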

[22] = test system: Bacillus subtilis; assay: Antibacterial activity against Bacillus subtilis ATCC 6633 at 10 ug/disk after 24 hrs by agar diffusion method; conditions: ATCC 6633, 24 h, read-out: IZ; outline: as §5
[23] = test system: Staphylococcus aureus; assay: Antibacterial activity against Staphylococcus aureus ATCC 25923 at 10 ug/disk after 24 hrs by agar diffusion method; conditions: ATCC 25923, 24 h, read-out: IZ; outline: as §5
[24] = test system: Enterococcus faecalis; assay: Antibacterial activity against Enterococcus faecalis ATCC 29212 at 10 ug/disk after 24 hrs by agar diffusion method; conditions: ATCC 29212, 24 h, read-out: IZ; outline: as §5
[25] = test system: Escherichia coli; assay: Antibacterial activity against Escherichia coli ATCC 25922 at 10 ug/disk after 24 hrs by agar diffusion method; conditions: ATCC 25922, 24 h, read-out: IZ
[26] = test system: Micrococcus luteus; assay: Antibacterial activity against Micrococcus luteus ATCC 10240 at 10 ug/disk after 24 hrs by agar diffusion method; conditions: ATCC 10240, 24 h, read-out: IZ; outline: as §5
[27] = test system: Klebsiella pneumoniae; assay: Antibacterial activity against Klebsiella pneumoniae NCIMB 9111 at 10 ug/disk after 24 hrs by agar diffusion method; conditions: NCIMB 9111, 24 h, read-out: IZ; outline: as §5
[28] = test system: Pseudomonas aeruginosa; assay: Antibacterial activity against Pseudomonas aeruginosa ATCC 27853 at 10 ug/disk after 24 hrs by agar diffusion method; conditions: ATCC 27853, 24 h, read-out: IZ; outline: as §5

Compound	MBC [1] [µM]	MIC [1] [µM]	MBC [2] [µM]	MIC [2] [µM]	MBC [5] [µM]	MIC [5] [µM]	MBC [6] [µM]	MIC [6] [µM]	MBC [13] [µM]	MIC [13] [µM]	MBC [18] [µM]	MIC [18] [µM]	MBC [19] [µM]	MIC [19] [µM]	MBC [20] [µM]	zone of inhibition at 10 µg/disc [21] [mm]	zone of inhibition at 10 µg/disc [22] [mm]	zone of inhibition at 10 µg/disc [23] [mm]	zone of inhibition at 10 µg/disc [24] [mm]	zone of inhibition at 10 µg/disc [25] [mm]	further results
O=C(N[C@@H](Cc1ccccc1)C(=O)O)OCc1ccccc1	> 3340	3340 (≈ 1000 µg/mL)	> 3340	3340 (≈ 1000 µg/mL)	> 3340	> 3340	3340 (≈ 1000 µg/mL)	1670 (≈ 500 µg/mL)	> 3340	3340 (≈ 1000 µg/mL)	> 3340	3340 (≈ 1000 µg/mL)	> 3340	> 3340	> 3340						zone of inhibition at 20 µg/disc [3]: 0 mm; zone of inhibition at 20 µg/disc [4]: 0 mm; zone of inhibition at 20 µg/disc [7]: 0 mm; zone of inhibition at 20 µg/disc [8]: 0 mm; zone of inhibition at 20 µg/disc [9]: 0 mm; zone of inhibition at 20 µg/disc [10]: 0 mm; zone of inhibition at 20 µg/disc [11]: 0 mm; zone of inhibition at 20 µg/disc [12]: 0 mm; zone of inhibition at 20 µg/disc [14]: 8 mm; MFC ([15]; ATCC 24433, 48 h): 1660 µM (≈ 497 µg/mL); MIC ([15]; ATCC 24433, 48 h): 830 µM (≈ 248 µg/mL); zone of inhibition at 20 µg/disc [16]: 0 mm; MFC ([17]; ATCC 10259, 48 h): 1660 µM (≈ 497 µg/mL); MIC ([17]; ATCC 10259, 48 h): 830 µM (≈ 248 µg/mL); MIC [20]: 3340 µM (≈ 1000 µg/mL)
CC1(C)S[C@@H]2[C@H](NC(=O)[C@H](N)c3ccccc3)C(=O)N2[C@H]1C(=O)O [AMPICILLIN]	22 (≈ 7.69 µg/mL)	11 (≈ 3.84 µg/mL)	6 (≈ 2.1 µg/mL)	3 (≈ 1.05 µg/mL)	46 (≈ 16.1 µg/mL)	23 (≈ 8.04 µg/mL)	10 (≈ 3.49 µg/mL)	5 (≈ 1.75 µg/mL)	2 (≈ 0.699 µg/mL)	1 (≈ 0.349 µg/mL)	33 (≈ 11.5 µg/mL)	11 (≈ 3.84 µg/mL)	6 (≈ 2.1 µg/mL)	3 (≈ 1.05 µg/mL)	4 (≈ 1.4 µg/mL)	12	15	26	16	18	zone of inhibition at 10 µg/disc [26]: 33 mm; zone of inhibition at 10 µg/disc [27]: 23 mm
NYSTATIN																					MFC [15]: 60 µM; MIC [15]: 30 µM; MFC [17]: 140 µM; MIC [17]: 70 µM
NCC[C@H](O)C(=O)N[C@@H]1C[C@H](N)[C@@H](O[C@H]2O[C@H](CN)[C@@H](O)[C@H](O)[C@H]2O)[C@H](O)[C@H]1O[C@H]1O[C@H](CO)[C@@H](O)[C@H](N)[C@H]1O [AMIKACIN]	6 (≈ 3.51 µg/mL)	3 (≈ 1.76 µg/mL)			12 (≈ 7.03 µg/mL)	6 (≈ 3.51 µg/mL)					9 (≈ 5.27 µg/mL)	3 (≈ 1.76 µg/mL)				33	32	25	23	30	zone of inhibition at 10 µg/disc [28]: 30 mm; zone of inhibition at 10 µg/disc [26]: 31 mm; zone of inhibition at 10 µg/disc [27]: 25 mm
